Assay [1] deals with T1, Toll-like receptor 4 (Mus musculus) (UniProt Q9QUK6).
T1 sequence (whole entry): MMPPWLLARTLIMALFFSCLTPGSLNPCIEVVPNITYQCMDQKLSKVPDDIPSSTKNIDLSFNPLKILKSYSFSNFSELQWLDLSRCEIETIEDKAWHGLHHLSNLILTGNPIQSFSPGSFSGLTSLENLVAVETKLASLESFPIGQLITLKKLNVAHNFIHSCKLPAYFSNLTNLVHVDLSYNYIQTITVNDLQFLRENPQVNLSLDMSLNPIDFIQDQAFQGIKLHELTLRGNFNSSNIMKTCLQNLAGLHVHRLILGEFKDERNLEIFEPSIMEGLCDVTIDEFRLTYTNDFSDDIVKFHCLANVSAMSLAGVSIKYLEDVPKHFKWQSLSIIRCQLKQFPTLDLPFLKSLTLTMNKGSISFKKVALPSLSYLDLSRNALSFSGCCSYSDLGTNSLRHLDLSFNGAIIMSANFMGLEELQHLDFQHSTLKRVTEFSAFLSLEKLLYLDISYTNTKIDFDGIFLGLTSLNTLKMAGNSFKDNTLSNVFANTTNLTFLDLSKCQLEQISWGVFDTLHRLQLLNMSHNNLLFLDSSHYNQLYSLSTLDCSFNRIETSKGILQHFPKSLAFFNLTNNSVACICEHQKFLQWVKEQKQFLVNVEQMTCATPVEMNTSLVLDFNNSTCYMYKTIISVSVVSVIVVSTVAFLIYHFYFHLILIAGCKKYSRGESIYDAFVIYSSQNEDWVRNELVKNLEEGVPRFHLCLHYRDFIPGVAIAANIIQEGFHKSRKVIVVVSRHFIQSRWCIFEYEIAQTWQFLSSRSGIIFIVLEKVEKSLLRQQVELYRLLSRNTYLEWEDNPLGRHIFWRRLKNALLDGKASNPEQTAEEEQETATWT
Kind of assay: Agonist activity at TLR4 in C57BL/6J mouse macrophages assessed as stimulation of TNFalpha release at 50 uM after 4 hrs by ELISA. A digest of the protocol:
(§1)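 Peritoneal macrophages from wild-type C57BL/6J mice, collected by PBS lavage and cultured in DMEM/10% FBS at 37 °C, 5% CO2. Seeded at 1 × 10^5 cells/well and treated 4 h with compound in DMSO (0.5% final) beside ultra-pure LPS and DMSO controls. Supernatant TNF-α measured by ELISA; mean of triplicates.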

The target of assay [2] is T2, Toll-like receptor 4 (Mus musculus, UniProt Q9QUK6).
T2 sequence (Q9QUK6 whole entry): T1 sequence (whole entry)
Kind of assay: (§2) Agonist activity at TLR4 in C57BL/6J mouse macrophages assessed as stimulation of TNFalpha release after 4 hrs by ELISA. A digest of the protocol: as §1

Assay [3] deals with T1, Toll-like receptor 4 (Mus musculus). The description is as §2. The essentials: as §1

We go through 60 molecules from ChEMBL document CHEMBL3817776, “Discovery and Structure-Activity Relationships of the Neoseptins: A New Class of Toll-like Receptor-4 (TLR4) Agonists” (J Med Chem, 2016).

Active and inactive are the calls of the source. The rule behind the calls is not given here.

With `CCCCCCNC(=O)[C@H](CCc1ccccc1)NC(=O)c1ccc(N)c(CCc2ccc(O)cc2)c1`, the outcome in assay [1] was Active.
On the same count and under the same terms, then `CC(C)(C)OC(=O)[C@H](CCc1ccccc1)NC(=O)c1ccc([N+](=O)[O-])c(OCCc2ccc(O)cc2)c1`, with “inactive”; and `CC(C)(C)OC(=O)[C@H](CCc1ccccc1)NC(=O)c1ccc(N)c(COc2ccc(O)cc2)c1`, with “Active”; and `CNc1ccc(C(=O)N[C@@H](CCc2ccccc2)C(=O)OC(C)(C)C)cc1CCc1ccc(O)cc1`, with “inactive”.
On the same count and under the same terms, then `CC(C)(C)OC(=O)[C@H](CCc1ccccc1)NC(=O)c1cccc(CCc2ccc(O)cc2)c1`, with “inactive”.
For `CC(C)(C)COC(=O)[C@H](CCc1ccccc1)NC(=O)c1ccc(N)c(CCc2ccc(O)cc2)c1`, the outcome in assay [1] was inactive.
Same read-out and setting: with `CC(C)(C)OC(=O)[C@H](CCc1ccccc1)NC(=O)c1ccc(N)c(Sc2ccc(O)cc2)c1` the entry was “inactive”; with `CCCCCCCNC(=O)[C@H](CCc1ccccc1)NC(=O)c1ccc(N)c(CCc2ccc(O)cc2)c1`, “inactive”.
Still for that read-out and setting: then `CC(C)(C)OC(=O)[C@H](CCc1ccccc1)NCc1ccc(N)c(CCc2ccc(O)cc2)c1`, with “inactive”; and `CC(C)(C)OC(=O)[C@H](CCc1ccccc1)NC(=O)c1ccc(N)c(CCCc2ccc(O)cc2)c1`, with “Active”; and `CC(C)(C)OC(=O)[C@H](CCc1ccccc1)NC(=O)c1ccc(N)c(OCCc2ccc(O)c(F)c2)c1`, with “inactive”.
As for `CC(C)(C)OC(=O)[C@H](CCc1ccccc1)NC(=O)c1ccc(N)c(C#Cc2ccc(O)cc2)c1`, the outcome in assay [1] was inactive.
Take `CC(C)(C)OC(=O)[C@@H](N)Cc1ccccc1`: the result in assay [1] was inactive.
Same read-out and setting: then `CC(C)C[C@H](N)C(=O)OC(C)(C)C`, with “Active”.
Still for that read-out and setting: with `CC(C)(C)NC(=O)[C@H](CCc1ccccc1)NC(=O)c1ccc(N)c(CCc2ccc(O)cc2)c1` the entry was “inactive”; with `CC(C)(C)OC(=O)[C@H](CCc1ccccc1)NC(=O)c1cc(CCc2ccc(O)cc2)ccc1N`, “inactive”.
Still for that read-out and setting: then `CC(C)(C)OC(=O)[C@H](CCc1ccccc1)NC(=O)c1ccc(N)c(OCCc2cccc(O)c2)c1`, with “Active”; and `CC(C)(C)OC(=O)[C@H](CCCc1ccccc1)NC(=O)c1ccc(N)c(CCc2ccc(O)cc2)c1`, with “inactive”.
`CC(C)(C)OC(=O)[C@H](CCc1ccc(Cl)cc1)NC(=O)c1ccc(N)c(CCc2ccc(O)cc2)c1`: the result in assay [1] was inactive.
Regarding `CC(C)(C)OC(=O)[C@H](CCc1ccccc1)NC(=O)c1cccc(OCCc2ccc(O)cc2)c1`, the result in assay [1] was inactive.
Still for that read-out and setting: with `CN(C)c1ccc(C(=O)N[C@@H](CCc2ccccc2)C(=O)OC(C)(C)C)cc1CCc1ccc(O)cc1` the entry was “inactive”.
Still for that read-out and setting: then `CC(C)(C)OC(=O)[C@H](CCCCc1ccccc1)NC(=O)c1ccc(N)c(CCc2ccc(O)cc2)c1`, with “inactive”.
As for `COc1ccc(CC[C@H](NC(=O)c2ccc(N)c(CCc3ccc(O)cc3)c2)C(=O)OC(C)(C)C)cc1`, the EC50 in assay [2] is 22.2 µM. Besides, the outcome in assay [1] was Active.
As for `CCCCCCCCCCNC(=O)[C@H](CCc1ccccc1)NC(=O)c1ccc(N)c(CCc2ccc(O)cc2)c1`, the outcome in assay [1] was inactive.
On the same count and under the same terms, with `Nc1ccc(C(=O)N[C@@H](CCc2ccccc2)C(=O)O)cc1OCCc1ccc(O)cc1` the entry was “inactive”; with `CC(C)(C)OC(=O)[C@H](CCc1ccccc1)NC(=S)c1ccc(N)c(CCc2ccc(O)cc2)c1`, “inactive”.
Same read-out and setting: with `CC(C)(C)OC(=O)[C@H](CCc1ccccc1)NC(=O)c1ccc(N)c(Cc2ccc(O)cc2)c1` the entry was “inactive”; with `CC(C)(C)OC(=O)[C@H](CCc1ccc(N)cc1)NC(=O)c1ccc(N)c(CCc2ccc(O)cc2)c1`, “inactive”.
Still for that read-out and setting: then `CC(=O)Nc1ccc(C(=O)N[C@@H](CCc2ccccc2)C(=O)OC(C)(C)C)cc1CCc1ccc(O)cc1`, with “inactive”.
On to `Cc1ccc(CC[C@H](NC(=O)c2ccc(N)c(CCc3ccc(O)cc3)c2)C(=O)OC(C)(C)C)cc1`, for which, in assay [2], the EC50 is 21.6 µM. Further, the result in assay [1] was Active.
With `CC(C)(C)OC(=O)[C@H](CCc1ccccc1)NC(=O)c1ccc(N)c(Nc2ccc(O)cc2)c1`, in assay [1], the outcome was inactive.
Same read-out and setting: with `CC[C@H](N)C(=O)OC(C)(C)C` the entry was “Active”.
On to `NC(=O)[C@H](CCc1ccccc1)NC(=O)c1ccc(N)c(CCc2ccc(O)cc2)c1`, for which the result in assay [1] was inactive.
Same read-out and setting: then `CC(C)(C)OC(=O)[C@H](CCc1ccccc1)NC(=O)c1ccc(N)c(OCCCc2ccc(O)cc2)c1`, with “inactive”.
On the same count and under the same terms, with `CCC(C)(C)OC(=O)[C@H](CCc1ccccc1)NC(=O)c1ccc(N)c(CCc2ccc(O)cc2)c1` the entry was “Active”.
On the same count and under the same terms, then `Nc1ccc(C(=O)N[C@@H](CCc2ccccc2)C(=O)O)cc1CCc1ccc(O)cc1`, with “inactive”; and `COc1ccc(C[C@H](N)C(=O)Nc2ccc(C(=O)N[C@@H](CCc3ccccc3)C(=O)O)cc2OCCc2ccc(O)cc2)cc1`, with “Active”.
As for `N[C@@H](Cc1ccccc1)C(=O)Nc1ccc(C(=O)N[C@@H](CCc2ccccc2)C(=O)O)cc1OCCc1ccc(O)cc1`, in assay [1], the outcome was Active.
Same read-out and setting: then `CC(C)(C)OC(=O)[C@H](CCc1ccccc1)NC(=O)c1ccc(N)c(OCCc2ccc(O)c(Cl)c2)c1`, with “inactive”.
The same measure, in the same setting: then `CC(C)(C)OC(=O)[C@H](CCc1ccccc1)NC(=O)c1ccc(N)c(-c2ccc(O)cc2)c1`, with “inactive”.
On the same count and under the same terms, then `CC(C)[C@H](N)C(=O)OC(C)(C)C`, with “Active”; and `CC(C)(C)OC(=O)[C@H](CCc1ccc(F)cc1)NC(=O)c1ccc(N)c(CCc2ccc(O)cc2)c1`, with “Active”.
Consider `CC(C)(C)OC(=O)[C@H](CCc1ccccc1)NC(=O)c1ccc(N)c(CCc2ccccc2)c1`, for which the result in assay [1] was inactive.
The same measure, in the same setting: with `CC(C)OC(=O)[C@H](CCc1ccccc1)NC(=O)c1ccc(N)c(CCc2ccc(O)cc2)c1` the entry was “inactive”; with `CCCCCCCCCNC(=O)[C@H](CCc1ccccc1)NC(=O)c1ccc(N)c(CCc2ccc(O)cc2)c1`, “inactive”; with `CCCCCCCCNC(=O)[C@H](CCc1ccccc1)NC(=O)c1ccc(N)c(CCc2ccc(O)cc2)c1`, “inactive”.
On to `COc1ccc(CCc2cc(C(=O)N[C@@H](CCc3ccccc3)C(=O)OC(C)(C)C)ccc2N)cc1`, for which the outcome in assay [1] was inactive.
The same measure, in the same setting: with `CC(C)(C)OC(=O)[C@H](CCc1ccccc1)NC(=O)c1cc(N)cc(CCc2ccc(O)cc2)c1` the entry was “Active”.
As for `CC(C)(C)OC(=O)[C@H](CCc1ccccc1)NC(=O)c1ccc(N)c(OCCc2ccc(O)cc2)c1`, the Activity result in assay [3] was “Dose-dependent effect”. For the same molecule, in assay [2], the EC50 is 20.7 µM.
As for `C#CCC(C)(C)OC(=O)[C@H](CCc1ccccc1)NC(=O)c1ccc(N)c(CCc2ccc(O)cc2)c1`, the outcome in assay [1] was inactive.
Still for that read-out and setting: with `CC(C)(C)OC(=O)[C@H](CCc1ccccc1)NC(=O)c1ccc(N)c(CCc2ccccc2O)c1` the entry was “inactive”.
The same measure, in the same setting: then `N[C@@H](Cc1ccc2ccccc2c1)C(=O)Nc1ccc(C(=O)N[C@@H](CCc2ccccc2)C(=O)O)cc1OCCc1ccc(O)cc1`, with “Active”.
In the case of `CC(C)(C)OC(=O)[C@H](CCc1ccccc1)NC(=O)c1ccc(N)c(OCCCCc2ccc(O)cc2)c1`, the outcome in assay [1] was inactive.
The same measure, in the same setting: with `CC(C)(C)OC(=O)[C@H](CCc1ccccc1)NC(=O)c1ccc(N)c(CCc2cccc(O)c2)c1` the entry was “Active”; with `CC(C)(C)OC(=O)[C@H](CCc1ccc(O)cc1)NC(=O)c1ccc(N)c(CCc2ccc(O)cc2)c1`, “inactive”.
Same read-out and setting: with `CN(C(=O)c1ccc(N)c(CCc2ccc(O)cc2)c1)[C@@H](CCc1ccccc1)C(=O)OC(C)(C)C` the entry was “inactive”.
As for `Nc1ccc(C(=O)N[C@@H](CCc2ccccc2)C(=O)OC23CC4CC(CC(C4)C2)C3)cc1CCc1ccc(O)cc1`, in assay [1], the result was inactive.
Same read-out and setting: with `CC(C)(C)OC(=O)[C@H](CCc1ccccc1)NC(=O)c1ccc(N)c(OCCc2ccccc2)c1` the entry was “inactive”.
Same read-out and setting: with `CSCC[C@H](N)C(=O)OC(C)(C)C` the entry was “inactive”.
With `CC(C)(C)OC(=O)[C@H](CCC1CCCCC1)NC(=O)c1ccc(N)c(CCc2ccc(O)cc2)c1`, in assay [2], the EC50 turned out to be 29.5 µM. The outcome in assay [1] was Active.
